Source: PubChem BioAssay
Pf Dd2 inh: P. falciparum Dd2 growth inhibition | SYBR Green, 72 h; active compounds read low | activity change, % at 10 µM | 2.3% of 94,000 active | AID 1159554; in the data active means activity change below about -80%; inconclusive means no clear call, values can overlap the other calls
GASC1 inh: inhibitors of human demethylase GASC-1 KDM4C | Q9H3R0 | GST-KDM4C 2-372, H3K9me3 peptide, LANCE TR-FRET | inhibition, % at 12.5 µM | 0.15% of 96,000 active | AID 720574;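 active means mean replicate inhibition above about 25%, with at least 55% of replicates also reaching it, limit read from the data, passing the limit was not always enough; inconclusive means only one of those two conditions met; inactive means neither condition met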
Target sequence (Q9H3R0 2-372 limits assumed): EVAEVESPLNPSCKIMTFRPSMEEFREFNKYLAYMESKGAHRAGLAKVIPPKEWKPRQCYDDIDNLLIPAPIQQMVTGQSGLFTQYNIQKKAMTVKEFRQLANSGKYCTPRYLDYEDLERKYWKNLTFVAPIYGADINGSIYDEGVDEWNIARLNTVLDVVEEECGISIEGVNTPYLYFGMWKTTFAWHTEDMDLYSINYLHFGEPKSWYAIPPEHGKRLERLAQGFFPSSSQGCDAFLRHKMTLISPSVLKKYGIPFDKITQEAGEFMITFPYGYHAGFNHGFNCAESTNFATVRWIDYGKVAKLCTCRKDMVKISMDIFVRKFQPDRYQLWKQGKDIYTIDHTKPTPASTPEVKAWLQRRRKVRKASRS
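System – N-terminal GST-fused human GASC-1 (KDM4C) fragment, residues 2-372 · Input – enzyme final amount 10 nM · Technique – LANCE TR-FRET, Eu antibody, ULight-streptavidin, EDTA, ex 340 nm, em 618/671 nm · Medium – HEPES buffer, pH 7.5, plus ascorbate · Incubation – enzyme reaction 30 min, then detection 60 min, both room temperature · Reagent – H3K9me3 peptide with Fe(II)/2OG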
T cruzi growth-1: T. cruzi proliferation inhibition | T. cruzi beta-gal in NIH3T3, GalScreen luminescence, 90 h | inhibition, % at 8.34 µM | 5.9% of 77,000 active;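 active means mean inhibition above about 93%, with at least 55% of replicates each passing it, limit read from the data, passing the limit was not always enough; inconclusive means only one of those two conditions holds; inactive means neither condition holds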
IDH1 mut inh: IDH1 R132H (human) inhibition; IDH1 R132H reductase, diaphorase/resazurin fluorescence, 60 min; inhibition, % at 10 µM; 0.18% of 70,000 active; O75874; in the data active means inhibition above about 34%; inconclusive means no clear call, values can overlap the other calls; inactive means below about 11%;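 further: 0% = DMSO and 100% = no enzyme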
T cruzi growth-2: Trypanosoma cruzi proliferation inhibition | shares compounds with T cruzi growth-1 | T. cruzi beta-gal in NIH3T3, GalScreen luminescence, 90 h | inhibition, % at 8.35 µM | 72% of 5,600 active | AID 651739;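 active means mean replicate inhibition above about 95% and at least 55% of replicates individually reaching it, limit read from the data; inconclusive means only one of the two criteria is met; inactive means neither criterion is met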
T cruzi growth-3: Trypanosoma cruzi proliferation inhibition | shares compounds with T cruzi growth-1 | T. cruzi beta-gal in NIH3T3, GalScreen luminescence, 90 h | inhibition, % at 2.09 µM | 21% of 5,600 active | AID 651740;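 active means mean inhibition above about 95%, with at least 55% of replicates also reaching it, limit read from the data; inconclusive means meets just one of the two conditions; inactive means meets neither condition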;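 further: plate controls were neutral control median for no effect and positive control median for full effect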
3T3 cytotox: cytotoxicity in mouse NIH/3T3 fibroblasts | shares compounds with T cruzi growth-1 | NIH/3T3 viability, CellTiter-Glo ATP luminescence, 90 h | cytotoxicity (signal decrease), % at 8.35 µM | 14% of 5,600 active;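 active means mean signal decrease across replicates above about 35% based on untreated-well scatter, with enough replicates individually passing, limit read from the data; inconclusive means no rule stated though some were filed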;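 further: 0% = median of neutral control wells and 100% = median of positive control wells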
3T3 cytotox 2: NIH/3T3 (mouse) viability loss. 56% of 5,600 active. NIH/3T3 viability, CellTiter-Glo ATP luminescence, 90 h. inhibition, % at 24.9 µM. shares compounds with T cruzi growth-1;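 active means mean loss of cell viability signal at or above a set limit, and enough replicates individually reaching it; inconclusive means meets only the mean limit or only the replicate share; inactive means meets neither condition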;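 further: 0% = median of neutral control wells and 100% = median of positive control wells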
* marks the source's active call; other numbers are inactive results; u = inconclusive; x = no result shown; ! = repeats disagree. Most compounds without a hit are left out; they make up all but 5.8% or so of the library.

SMILES | Pf Dd2 inh | GASC1 inh | T cruzi growth-1 | IDH1 mut inh | T cruzi growth-2 | T cruzi growth-3 | 3T3 cytotox | 3T3 cytotox 2
Cc1ccc(S(=O)(=O)N2CC[C@@H]3[C@H](CO)Nc4ccc(Br)cc4[C@@H]32)cc1 | 29 | -6 | u | x | 109* | 15 | 15 | 33*
CS(=O)(=O)N(CC(=O)O)Cc1ccc(Cl)cc1 | x | x | x | 0 | x | x | x | x
COc1ccc(S(=O)(=O)N(C)C[C@@H]2OCCCC[C@@H](C)Oc3ccc(NS(=O)(=O)c4ccc(F)cc4)cc3C(=O)N([C@@H](C)CO)C[C@@H]2C)cc1 | -64 | 0 | 112* | 5 | 101* | 65 | -1 | 53*
C[C@@H]1CCCCO[C@H](CN(C)S(=O)(=O)c2ccc(F)cc2)[C@@H](C)CN([C@H](C)CO)C(=O)c2cc(NS(=O)(=O)c3cn(C)cn3)ccc2O1 | -32 | 0 | -18 | 0 | x | x | x | x
N#C[C@H]1[C@H](c2ccc(C#CC3CCCCC3)cc2)[C@H](CO)N1C(=O)Nc1ccc(F)cc1 | -26 | 5 | x | x | x | x | x | x
C[C@H](CO)N1C[C@H](C)[C@@H](CN(C)Cc2ccc3c(c2)OCO3)Oc2cc(C#CCN(C)C)ccc2S1(=O)=O | -16 | 0 | 103* | 0 | 110* | 58 | u | 105*
CO[C@@H]1CN(C)C(=O)c2ccc(NC(=O)C3CC3)cc2OC[C@H](C)N(C(=O)c2cccnc2)C[C@H]1C | 34 | 2 | 42 | 0 | x | x | x | x
COc1cccc(NC(=O)N(C)C[C@@H]2Oc3cc(C#Cc4ccc(F)cc4)ccc3S(=O)(=O)N([C@H](C)CO)C[C@H]2C)c1 | -78 | 0 | 103* | x | 98* | 94 | 22 | 55*
CN(C)CC#Cc1ccc([C@H]2[C@@H](CO)N(C(=O)C3CC3)[C@H]2C#N)cc1 | 33 | 0 | 20 | x | x | x | x | x
C[C@@H]1CN([C@@H](C)CO)C(=O)c2cc(C#CCN(C)C)cnc2O[C@@H]1CN(C)C(=O)CN1CCOCC1 | 46 | -1 | -43 | 0 | x | x | x | x
Cc1ccccc1S(=O)(=O)N1CCCCN2[C@H](CO)[C@@H](c3ccc(-c4cccnc4)cc3)[C@H]2C1 | -28 | -1 | 39 | x | x | x | x | x
C[C@H](CO)N1C[C@H](C)[C@H](CN(C)C(=O)C2CCCCC2)Oc2cc(-c3ccc(F)cc3)ccc2S1(=O)=O | -30 | -4 | 119* | -1 | 110* | 71 | u | 100*
CC(C)NC(=O)N1CCCCN2[C@H](CO)[C@@H](c3ccc(C#Cc4ccccc4)cc3)[C@H]2C1 | -2 | -2 | 103* | x | 101* | 72 | 23 | 102*
O=C(Nc1ccccc1)N1CC(=O)N2[C@H](CO)[C@@H](c3ccc(C#CC4CCCCC4)cc3)[C@@H]2C1 | -40 | 0 | x | x | x | x | x | x
C[C@@H]1CN([C@H](C)CO)S(=O)(=O)c2ccc(C#Cc3ccccc3)cc2O[C@H]1CN(C)C(=O)Nc1ccc2c(c1)OCO2 | -71 | 0 | 92* | x | 108* | 96*! | 16 | 32*
C/C=C/c1ccc2c(c1)O[C@@H](CN(C)S(=O)(=O)c1ccccc1OC)[C@H](C)CN([C@@H](C)CO)S2(=O)=O | -70 | 0 | 116* | 0 | 107* | 74 | 44* | 56*
C[C@@H]1CN([C@@H](C)CO)C(=O)c2cccc(NC(=O)c3ccc(-c4nccs4)cc3)c2O[C@H]1CN(C)C(=O)NC1CCCCC1 | -30 | 15 | 24 | -5 | x | x | x | x
N#C[C@H]1[C@@H](c2ccc(-c3ccc(F)cc3)cc2)[C@H](CO)N1C(=O)Cc1ccccc1 | -7 | -1 | u | x | 106* | 61 | 17 | 77*
CC(=O)N1CCCCN2[C@H](C1)[C@H](c1ccc(-c3ccc(C)cc3)cc1)[C@@H]2CO | 10 | 0 | 100* | x | 106* | 41 | 15 | 29*
